The results in this text go back to PubChem BioAssay.

Several values for one entry are separate records, joined by “and”; a condition that tells them apart may be missing. Equal values may be shown once. Activity calls are given as the source filed them.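 Rule for the calls, unless noted: active = viability at or below 30% in both replicate assays; inconclusive = viability at or below 30% in just one of the two assays; inactive = the rest.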

A short description of assay [1]: SK-BR-3 cell growth inhibitors, pilot screen, 24 h, human (AID 572;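 active = viability at or below 10% of carrier control in both of two separate runs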;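 note: compound exposure lasted between 18 and 24 h rather than exactly 24 h; 100% = carrier-treated control wells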). Conditions: SK-BR-3 viability, CellTiter-Glo luminescence, at 10 µM, stronger effect = lower value. For orientation: ATP-based viability assays read luminescence as a measure of living cells.
Assay [2] can be described thus: HUVEC growth inhibition – cell-based, human, primary screen (AID 575).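 Note: 100% = median of untreated cell wells with 0.1% DMSO on each plate.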 The conditions noted are these: HUVEC proliferation, CellTiter-Glo luminescence, 72 h; at 10 µM; stronger effect = lower value. The method in brief:
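Assay system: Primary human umbilical vein endothelial cells | Quantity: 1250 cells per well | Medium: Supplemented EBM, 2% fetal bovine serum | Detection: CellTiter-Glo luminescence measuring cellular ATP | Read-out: % viability vs DMSO wells | Plate: Collagen-coated 384-well format | Times: 72 h exposure, 37 °C, 5% CO2, 30 min RT equilibration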

The nature of assay [3]: growth inhibitors of H69AR lung tumor, primary screen, human, duplicate replicates (AID 580;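 active = viability at or under a set limit in both replicates, limit being median viability minus 3 SD, cut at about 48% in these data, passing the limit was not always enough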;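 note: 100% = mean luminescence of untreated wells and 0% = no signal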). Conditions: H69AR lung tumor cells viability, ATP luminescence, 72 h; at 10 µM; stronger effect = lower value.
Assay [4] can be described thus: reversal of MRP1-mediated doxorubicin resistance, pilot screen, H69AR cells, doxorubicin co-treatment (AID 601;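 active = viability loss from added drug above about 55%, and viability with drug at most 40%, in both replicates, limit read from the data, passing the limit was not always enough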). The conditions noted are these: CellTiter-Glo, 72 h, at 10 µM; for differential viability (reversal): stronger effect = higher value.
Assay [5] is described as follows: 384-well plate pilot, post-Golgi transport modulator project, inhibition of yeast transport mutant growth (AID 636; in the data active = inhibition above about 31%). The conditions noted are these: absorbance 615 nm, about 18 h, stronger effect = higher value.
The nature of assay [6]: growth suppression of yeast trafficking mutant, preliminary HTS, modulators of trafficking downstream of Golgi apparatus project, 1536-format plate, OD 615 nm (AID 637; in the data active = inhibition above about 30%). Conditions: yeast transport mutant growth, absorbance 615 nm, 18 h; stronger effect = higher value.
The mark [7] stands for this setting: H69AR cells + 2 uM doxorubicin, measured here: viability with 2 uM doxorubicin, stronger effect = lower value.
Where [8] appears, read: H69AR cells, compound alone cytotoxicity.

Usually viability stands for a read-out of living cells in per cent, often relative to untreated cells. The inhibition is the change of the read-out against control, counted positive when it falls. Turning to `CCN(CC)CCOC(=O)C1(c2ccc(OC)c(OC)c2)CCCC1`, the viability was 89% (inactive) in assay [1]; 99.6% (inactive) in assay [2]; 82.7% (inactive) in assay [3]; 80.5% in assay [4] (setting [7]); 82.7% in assay [4] (setting [8]). Also, in assay [4] (H69AR cells + 2 uM doxorubicin), the differential viability (reversal) was 2.25% (inactive). The inhibition in assay [5] was -5.14% (inactive); in assay [6] it was 1.45% (inactive).

Regarding `O=C(c1ccco1)N1CCN(c2nc(C(F)(F)F)nc3c2nnn3Cc2ccccc2)CC1`, the viability in assay [1] was 133% (inactive); in assay [2], 69.2% (inactive); in assay [3], 73.3% (inactive); in assay [4] (setting [7]) it was 75.8%; in assay [4] (setting [8]) it was 73.3%. Further, the differential viability (reversal) in assay [4] (H69AR cells + 2 uM doxorubicin) was -2.53% (inactive). In addition, the inhibition in assay [5] is -9.45% (inactive); in assay [6] it was -0.16% (inactive).

As for `Cc1cc(C)c(NC2=NCC(=O)N2C2CCCCC2)c(C)c1`, the viability is 106% (inactive) in assay [1]; 107% (inactive) in assay [2]; 86.3% (inactive) in assay [3]; 91.5% in assay [4] (setting [7]); 86.3% in assay [4] (setting [8]). Also, the differential viability (reversal) in assay [4] (H69AR cells + 2 uM doxorubicin) was -5.14% (inactive). Moreover, the inhibition in assay [5] was -7.53% (inactive); in assay [6], -3.09% (inactive).

In the case of `CCOC(=O)C1(c2ccccc2)NC(c2ccc(N(C)C)cc2)C2C(=O)N(C)C(=O)C21` (centres undefined), the viability in assay [1] is 82% (inactive); in assay [2], 104% (inactive); in assay [3] it was 94.4% (inactive); in assay [4] (setting [7]), 65.2%; in assay [4] (setting [8]) it was 94.4%. For the same compound, the differential viability (reversal) in assay [4] (H69AR cells + 2 uM doxorubicin) was 29.2% (inactive). In addition, the inhibition in assay [5] was -8.11% (inactive); in assay [6], -6.73% (inactive).

Regarding `O=C(c1ccc(S(=O)(=O)N2CCC(c3nc4ccccc4s3)CC2)cc1)N1CCOCC1`, the viability was 97% (inactive) in assay [1]; 100% (inactive) in assay [2]; 71.4% (inactive) in assay [3]; 100% in assay [4] (setting [7]); 71.4% in assay [4] (setting [8]). Besides, the differential viability (reversal) in assay [4] (H69AR cells + 2 uM doxorubicin) is -28.7% (inactive). The inhibition in assay [5] is -5.34% (inactive); in assay [6], 3.64% (inactive).

In the case of `COC(=O)c1[nH]c2ccc(C)cc2c1NC(=O)CN1CCN(C(=O)c2ccccc2)CC1`, the viability was 130% (inactive) in assay [1]; 94% (inactive) in assay [2]; 78.4% (inactive) in assay [3]; 44.9% in assay [4] (setting [7]); 78.4% in assay [4] (setting [8]). Besides, the differential viability (reversal) in assay [4] (H69AR cells + 2 uM doxorubicin) is 33.4% (inactive). Besides, the values for the inhibition in assay [5] and in assay [6] were -4.67% (inactive) and -0.36% (inactive), respectively.

In the case of `O=C(OCC(=O)c1ccccc1Br)c1ccccn1`, the viability is 142% (inactive) in assay [1]; 89.8% (inactive) in assay [2]; 86.8% (inactive) in assay [3]; 81.7% in assay [4] (setting [7]); 86.8% in assay [4] (setting [8]). Moreover, the differential viability (reversal) in assay [4] (H69AR cells + 2 uM doxorubicin) was 5.17% (inactive). Moreover, the inhibition in assay [5] is -3.77% (inactive); in assay [6], -1.64% (inactive).

For `Cc1nn(C(=O)c2ccccc2)c2c1C(=O)CC(C)(C)C2`, the viability in assay [1] is 76% (inactive); in assay [2], 95.8% (inactive); in assay [3], 94.7% (inactive); in assay [4] (setting [7]), 93.4%; in assay [4] (setting [8]), 94.7%. Moreover, in assay [4] (H69AR cells + 2 uM doxorubicin), the differential viability (reversal) is 1.29% (inactive). The inhibition in assay [5] was -7.12% (inactive); in assay [6] it was 0.73% (inactive).

In the case of `Cc1ccc2cc(CN(Cc3ccc(F)cc3)Cc3nnnn3C3CCCC3)c(=O)[nH]c2c1`, the viability in assay [1] was 100% (inactive); in assay [2], 71.2% (inactive); in assay [3], 78.7% (inactive); in assay [4] (setting [7]), 74.4%; in assay [4] (setting [8]), 78.7%. In addition, in assay [4] (H69AR cells + 2 uM doxorubicin), the differential viability (reversal) was 4.34% (inactive). For the same compound, the values for the inhibition in assay [5] and in assay [6] were -4.19% (inactive) and 3.09% (inactive), respectively.

With `COc1ccc2cc(C#N)c(N3CCN(Cc4nnnn4CCC(C)C)CC3)nc2c1`, the viability in assay [1] was 89% (inactive); in assay [2], 64.5% (inactive); in assay [3], 79.4% (inactive); in assay [4] (setting [7]), 71.2%; in assay [4] (setting [8]), 79.4%. The differential viability (reversal) in assay [4] (H69AR cells + 2 uM doxorubicin) is 8.18% (inactive). For the same compound, the inhibition in assay [5] was -2.93% (inactive); in assay [6] it was 2.73% (inactive).

Regarding `Cc1csc(NC(=O)CCn2c(=O)oc3ccccc32)n1`, the viability was 91% (inactive) in assay [1]; 98.8% (inactive) in assay [2]; 94.4% (inactive) in assay [3]; 84.5% in assay [4] (setting [7]); 94.4% in assay [4] (setting [8]). In assay [4] (H69AR cells + 2 uM doxorubicin), the differential viability (reversal) was 9.97% (inactive). Further, the inhibition in assay [5] is -5.95% (inactive); in assay [6], 1.45% (inactive).

For `O=C(NCc1ccccc1)c1cc(-c2ccco2)on1`, the viability in assay [1] is 111% (inactive); in assay [2], 100% (inactive); in assay [3], 94% (inactive); in assay [4] (setting [7]), 77.3%; in assay [4] (setting [8]) it was 94%. Also, the differential viability (reversal) in assay [4] (H69AR cells + 2 uM doxorubicin) is 16.6% (inactive). The inhibition in assay [5] is -0.13% (inactive); in assay [6], 4.59% (inactive).

Regarding `Cc1nc2c(-c3ccccc3)c(C)[nH]n2c(=O)c1Cl`, the viability in assay [1] is 93% (inactive); in assay [2] it was 72.7% (inactive); in assay [3] it was 77.5% (inactive); in assay [4] (setting [7]), 96.8%; in assay [4] (setting [8]), 77.5%. In assay [4] (H69AR cells + 2 uM doxorubicin), the differential viability (reversal) was -19.2% (inactive). Besides, the inhibition in assay [5] was -0.55% (inactive); in assay [6], 11.8% (inactive).

`Cc1ccc2nc(-c3ccccn3)cc(C(=O)N3CCN(c4ncccn4)CC3)c2c1`: the viability is 100% (inactive) in assay [1]; 102% (inactive) in assay [2]; 77.8% (inactive) in assay [3]; 83.5% in assay [4] (setting [7]); 77.8% in assay [4] (setting [8]). Besides, the differential viability (reversal) in assay [4] (H69AR cells + 2 uM doxorubicin) is -5.74% (inactive). The inhibition in assay [5] was -2.7% (inactive); in assay [6], 0.91% (inactive).

For `Nc1ccc(S(=O)(=O)c2ccc(N)cc2)cc1`, the viability in assay [1] is 95% (inactive); in assay [2], 85.9% (inactive); in assay [3], 106% (inactive); in assay [4] (setting [7]), 87.1%; in assay [4] (setting [8]), 106%. The differential viability (reversal) in assay [4] (H69AR cells + 2 uM doxorubicin) is 19.4% (inactive). In addition, the inhibition in assay [5] was -2.21% (inactive); in assay [6], 5.17% (inactive).

On to `CCc1nnc(NC(=O)C2Cc3ccccc3CN2S(=O)(=O)c2cccs2)s1` (centres undefined), for which the viability in assay [1] was 109% (inactive); in assay [2], 89% (inactive); in assay [3], 68.1% (inactive); in assay [4] (setting [7]), 84.5%; in assay [4] (setting [8]), 68.1%. For the same compound, the differential viability (reversal) in assay [4] (H69AR cells + 2 uM doxorubicin) is -16.4% (inactive). Also, the inhibition in assay [5] is -2.34% (inactive); in assay [6] it was -3.28% (inactive).

On to `Nc1nc(Cl)nc2c1ncn2[C@H]1C[C@H](O)[C@@H](CO)O1`, for which the viability in assay [1] was 116% (inactive) and 105% (inactive); in assay [2], 67% (inactive) and 36.3% (inactive); in assay [3], 93.8% (inactive); in assay [4] (setting [7]) it was 103% and 81.2%; in assay [4] (setting [8]), 93.8% and 49.4%. The differential viability (reversal) in assay [4] (H69AR cells + 2 uM doxorubicin) was -9.28% (inactive) and -31.8% (inactive). The inhibition in assay [5] was 2.34% (inactive) and 0.52% (inactive); in assay [6] it was 1% (inactive) and -1% (inactive).

As for `Cc1cc(C(=O)NCc2cccnc2)no1`, the viability in assay [1] was 77% (inactive); in assay [2], 108% (inactive); in assay [3], 99.2% (inactive); in assay [4] (setting [7]) it was 93%; in assay [4] (setting [8]) it was 99.2%. The differential viability (reversal) in assay [4] (H69AR cells + 2 uM doxorubicin) was 6.27% (inactive). Further, the values for the inhibition in assay [5] and in assay [6] were -4.52% (inactive) and 1.61% (inactive), respectively.
